Test results as given in ChEMBL document CHEMBL1123247, “Nucleoside conjugates. 7. Synthesis and antitumor activity of 1-beta-D-arabinofuranosylcytosine conjugates of ether lipids” (J Med Chem, 1986).

What was measured:
AMML = assay: Compound was tested for the inhibition of AMML (acute myelomonocytic leukemia); assay type: functional, cell-based; conditions: Homo sapiens
Outline: (§1)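 Human leukemia and solid tumor cells in culture were exposed to compound for 48 h. Viability was scored by trypan blue dye exclusion. IC50 (50% inhibition) was estimated from response curves of three separate experiments.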

CML/BC = assay: Compound was tested for the inhibition of CML/BC(chronic myeloid leukemia, blast crisis); assay type: functional, cell-based; conditions: Homo sapiens; outline: as §1
Glioblastoma cell line = assay: Compound was tested for the inhibition of glioblastoma; assay type: functional, cell-based; conditions: Homo sapiens; outline: as §1
HL-60 = assay: Compound was tested for the inhibition of human HL60 Leukemia; assay type: functional, cell-based; outline: as §1
L1210 [1] = assay: Antitumor activity was determined against the ip implanted L1210 leukemia in mice by range in survival days at 5 mg/kg (treatment of 1-5qd schedule) dosage; Range is 8-9; assay type: functional, Mus musculus; conditions: route intraperitoneal
Outline: (§2)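 DBA/2J mice, 23-28 g, in groups of 6, were inoculated ip with 1×10^6 L1210 cells on day 0. Dosing was ip starting 24 h later on the stated daily schedules. Conjugates were given as sonicated solutions and reference prodrugs as suspensions in 0.9% NaCl with 0.5% Tween-80. Mice were observed daily until death or 45 days. Median survival T/C was calculated from survivors per NCI protocols.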

L1210 [2] = assay: Antitumor activity against the ip implanted L1210 leukemia in mice expressed as optimal dose (1-5qd treatment schedule) required to produce greatest increase in life span was determined; assay type: functional, Mus musculus
Outline: (§3)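 DBA/2J mice, groups of 6 (23-28 g), were inoculated ip with 1 × 10^6 L1210 cells on day 0. Dosing was ip from 24 h, in 0.9% NaCl with 0.5% Tween-80 (sonicated solution or suspension). Mice were observed daily until death or day 45. Median survival T/C followed NCI protocols, and ILS = (T/C − 1) × 100. Active range means doses giving ILS ≥25%; optimal dose means greatest ILS.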

L1210 [3] = assay: Antitumor activity was determined against the ip implanted L1210 leukemia in mice by 45-day survivors in mice at 5 mg/kg (treatment of 1-5qd schedule) dosage; assay type: functional, Mus musculus; conditions: route intraperitoneal
Outline: (§4)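 DBA/2J mice in groups of 6 (wt 23-28 g) were inoculated ip with 1×10^6 L1210 cells on day 0. Dosing was ip from 24 h, in 0.9% NaCl with 0.5% Tween-80 (conjugates sonicated), across a range of doses. Mice were observed daily until death or 45 days. Median T/C was computed from survivors per NCI protocols, and ILS = (T/C − 1)×100.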

L1210 [4] = assay: Antitumor activity was determined against the ip implanted L1210 leukemia in mice by percent increase in life span at 5 mg/kg (treatment of 1-5qd schedule) dosage; assay type: functional, Mus musculus; conditions: route intraperitoneal; outline: as §4
L1210 [5] = assay: Antitumor activity was determined against the ip implanted L1210 leukemia in mice by percent median survival rate (treated/control) at 5 mg/kg (treatment of 1-5qd schedule) dosage; 9.0/8.0; assay type: functional, Mus musculus; conditions: route intraperitoneal; outline: as §2
NSCLC = assay: Compound was tested for the inhibition of non- small cell lung cancer; assay type: functional, cell-based; conditions: Homo sapiens; outline: as §1
[6] = system: Small cell lung cancer cell line; assay: Compound was tested for the inhibition of small cell lung cancer; assay type: functional, cell-based; conditions: Homo sapiens; outline: as §1
L1210 [7] = assay: Antitumor activity was determined against the ip implanted L1210 leukemia in mice by range in survival days at 200 mg/kg (treatment of 1qd schedule) dosage; Range is 14-23; assay type: functional, Mus musculus; conditions: route intraperitoneal; outline: as §2
L1210 [8] = assay: Antitumor activity against the ic implanted L1210 lymphoid leukemia in mice expressed as optimal dose (1 qd treatment schedule) required to produce greatest increase in life span was determined; assay type: functional, Mus musculus
Outline: (§5)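 DBA/2J mice, groups of 6 (26-32 g), got 1 × 10^5 L1210 cells ic on day 0. Dosing was ip starting 24 h later, as a sonicated solution or suspension in 0.9% NaCl with 0.5% Tween-80, over a wide dose range. Mice were followed daily until death. Median survival T/C was taken from survivors per NCI protocols, and ILS = (T/C − 1) × 100. Active range means doses giving ILS ≥25%; optimal dose means greatest ILS.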

L1210 [9] = assay: Antitumor activity against the ip implanted L1210 leukemia in mice expressed as optimal dose (1 qd treatment schedule) required to produce greatest increase in life span was determined; assay type: functional, Mus musculus; outline: as §3
L1210 [10] = assay: Antitumor activity was determined against the ic implanted L1210 lymphoid leukemia in mice by range in survival days at 300 mg/kg (1 qd treatment schedule) dosage; Range is 14-18; assay type: functional, Mus musculus
L1210 [11] = assay: Antitumor activity was determined against the ip implanted L1210 leukemia in mice by change in […] at 200 mg/kg (treatment of 1qd schedule) dosage; assay type: functional, Mus musculus; conditions: route intraperitoneal
Outline: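 DBA/2J mice, 6 per group (wt 23-28 g), inoculated ip with 1×10^6 L1210 cells on day 0. Treatment was given ip in 0.9% NaCl with 0.5% Tween-80, starting 24 h later. Weight change was taken on day 8. Mice were observed daily until death or 45 days. Median survival T/C and %ILS = (T/C − 1) × 100 came from survivors per NCI protocols, and 45-day survivors were counted.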

L1210 [12] = assay: Antitumor activity was determined against the ip implanted L1210 leukemia in mice by percent median survival rate (treated/control) at 200 mg/kg (treatment of 1qd schedule) dosage; 19.5/7.0; assay type: functional, Mus musculus; conditions: route intraperitoneal; outline: as §2
L1210 [13] = assay: Antitumor activity against ip implanted L1210 leukemia in mice expressed as active dose range (1 qd treatment schedule) required to produce increase in life span by >25% was determined; Range is 100-250; assay type: functional, Mus musculus; outline: as §3
L1210 [14] = assay: Antitumor activity was determined against the ip implanted L1210 leukemia in mice by 45-day survivors in mice at 200 mg/kg (treatment of 1qd schedule) dosage; assay type: functional, Mus musculus; conditions: route intraperitoneal; outline: as §4
L1210 [15] = assay: Antitumor activity was determined against the ic implanted L1210 lymphoid leukemia in mice by percent increase in life span at 300 mg/kg (1 qd treatment schedule) dosage; assay type: functional, Mus musculus; outline: as §5
L1210 [16] = assay: Antitumor activity was determined against the ip implanted L1210 leukemia in mice by percent increase in life span at 200 mg/kg (treatment of 1qd schedule) dosage; assay type: functional, Mus musculus; conditions: route intraperitoneal; outline: as §4
P388 [17] = assay: Antitumor activity was determined against the ip implanted P388 leukemia in mice by percent median survival rate (treated/control) at 200 mg/kg (1 qd treatment schedule) dosage; >45.0/12.0; assay type: functional, Mus musculus; conditions: route intraperitoneal
P388 [18] = assay: Antitumor activity was determined against the ip implanted P388 leukemia in mice by 45-day survivors in mice at 200 mg/kg (1 qd treatment schedule) dosage; assay type: functional, Mus musculus; conditions: route intraperitoneal
Outline: (§6)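 DBA/2J mice, 23-33 g, in groups of 6, were inoculated ip with 1×10^6 P388 cells on day 0. Dosing was ip from 24 h on the stated schedules, in 0.9% NaCl with 0.5% Tween-80 (sonicated solution or suspension). Survival was followed daily until death or 45 days. Median T/C was calculated from survivors per NCI protocols, with ILS = (T/C − 1) × 100.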

P388 [19] = assay: Antitumor activity against ip implanted P388 leukemia in mice expressed as active dose range (1 qd treatment schedule) required to produce increase in life span by >25% was determined; Range is 200-300; assay type: functional, Mus musculus
Outline: (§7)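 P388 leukemia: 1 × 10^6 cells were given ip on day 0 to DBA/2J mice, groups of 6 (23-33 g). Treatment was ip from 24 h after inoculation, vehicle 0.9% NaCl with 0.5% Tween-80. Mice were observed daily until death or 45 days. Median survival T/C was calculated from survivors per NCI protocols, and ILS = (T/C − 1) × 100. Active range means doses giving ILS ≥25%; optimal dose means greatest ILS.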

P388 [20] = assay: Antitumor activity was determined against the ip implanted P388 leukemia in mice by change in […] at 200 mg/kg (1 qd treatment schedule) dosage; assay type: functional, Mus musculus; conditions: route intraperitoneal
Outline: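 P388 leukemia, 1×10^6 cells implanted ip on day 0 into DBA/2J mice, groups of 6 (wt 23-33 g). Dosing ip started 24 h post-inoculation, vehicle 0.9% NaCl containing 0.5% Tween-80. Animals were observed daily until death or 45 days. Outputs were weight change, median survival T/C from survivors per NCI protocols, and %ILS = (T/C − 1) × 100.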

P388 [21] = assay: Antitumor activity was determined against the ip implanted P388 leukemia in mice by range in survival days at 200 mg/kg (1 qd treatment schedule) dosage; Range is 24->45; assay type: functional, Mus musculus; conditions: route intraperitoneal
P388 [22] = assay: Antitumor activity was determined against the ip implanted P388 leukemia in mice by percent increase in life span at 200 mg/kg (1 qd treatment schedule) dosage; assay type: functional, Mus musculus; conditions: route intraperitoneal; outline: as §6
P388 [23] = assay: Antitumor activity against the ip implanted P388 leukemia in mice expressed as optimal dose (1 qd treatment schedule) required to produce greatest increase in life span was determined; assay type: functional, Mus musculus; outline: as §7
L1210 [24] = assay: Antitumor activity was determined against the ic implanted L1210 lymphoid leukemia in mice by change in body weight at 300 mg/kg (1 qd treatment schedule) dosage
L1210 [25] = assay: Antitumor activity was determined against the ic implanted L1210 lymphoid leukemia in mice by median survival time at 300 mg/kg (1 qd treatment schedule) dosage; 14.5/7.0

`CCCCCCCCCCCCCCCCCCOC[C@H](COP(=O)([O-])OCC[N+](C)(C)C)OC` [(R)-EDELFOSINE] showed an IC50 (AMML) of 3.3 µM, an IC50 (CML/BC) of 1500 nM and an IC50 (Glioblastoma cell line) of 20 µM. For the same compound, the IC50 (HL-60) was 2500 nM, the Range (L1210 [1]) was 8 and the Optimal dose (L1210 [2]) was 5 mg/kg/day. The Survivors (L1210 [3]) was 0, the ILS (L1210 [4]) was 13 and the T/C (L1210 [5]) was 9%. The IC50 (NSCLC) was 21 µM and the IC50 [6] was 24 µM.

Work on `CCCCCCCCCCCCCCCC(=O)Nc1ccn([C@@H]2O[C@H](CO)[C@@H](O)[C@@H]2O)c(=O)n1` yielded a Range (L1210 [7]) of 14, an Optimal dose (L1210 [8]) of 300 mg and an Optimal dose (L1210 [9]) of 200 mg/kg/day. For the same compound, the Range (L1210 [10]) was 14, the Weight change (L1210 [11]) was -0.5 g mouse-1 and the median survival time (L1210 [12]) was 19.5 days. It also gave an Active dose range (L1210 [13]) of 100 mg/kg/day, a Survivors (L1210 [14]) of 0 and an ILS (L1210 [15]) of 107. The ILS (L1210 [16]) was 179, the T/C (P388 [17]) was greater than 45% and the Survivors (P388 [18]) was 5. It also gave an Active dose range (P388 [19]) of 200 mg/kg/day, a Weight change (P388 [20]) of 0.75 g mouse-1 and a Range (P388 [21]) of 24. For the same compound, the ILS (P388 [22]) was greater than 275, the Optimal dose (P388 [23]) was 200 mg and the Weight change (L1210 [24]) was -2.04 g mouse-1. It also gave a median survival time (L1210 [25]) of 14.5 days.
